# Test results published in ChEMBL document CHEMBL1130167, “NMR-based discovery of lead inhibitors that block DNA binding of the human papillomavirus E2 protein” (J Med Chem, 1997).
# pIC50, pKd: −log10 of the molar value.
# Test system: Nucleic Acid
# Experiment: Compound was tested for inhibition activity against HPV-E2 DNA-binding domain (DBD) (human papillomavirus E2) binding to DNA
# Assay type: nucleic-acid assay
# Summary of the method: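 Filter-binding assay: binding reactions at room temperature for 10 min in binding buffer (20 mM Tris-HCl pH 7.5, 100 mM NaCl, 5 mM DTT, 1 mM EDTA, BSA) with 4 nM DNA and 400 nM E2 DBD. Compounds were added from DMSO stocks at various concentrations. Mixtures were filtered through nitrocellulose, washed with buffer lacking BSA and counted by scintillation. IC50 was read from concentration versus percent inhibition plots.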
row,SMILES,pIC50
1,O=C(O)/C=C/C=C/c1cccc(Oc2cc(Cl)cc(Cl)c2)c1,5.00
2,O=C(O)/C=C/C=C/c1ccc(Oc2ccccc2)cc1,4.12
3,O=C(O)c1ccc(-c2cc(Cl)cc(Cl)c2)cc1,3.82
4,O=C(O)c1ccc(-c2ccccc2)cc1,< 3.00
5,O=C(O)CCCc1ccc(Oc2ccccc2)cc1,< 3.00

# Molecular target: Regulatory protein E2 (Human papillomavirus type 31)
# Experiment: Dissociation constant after binding to human papillomavirus E2 DNA-binding domain (DBD) by observing the changes in [15N]-HSQC spectra.
row,SMILES,pKd
1,CN(C)c1ccc(-c2ccc(C(=O)O)cc2)cc1,2.17
2,Cc1ccccc1-c1ccc(C(=O)O)cc1,2.57
3,O=C(O)c1ccc(-c2cccc(Cl)c2)cc1,2.92
4,O=C(O)c1ccc(-c2ccc(Oc3ccccc3)cc2)cc1,2.68
5,Cc1cccc(-c2ccc(C(=O)O)cc2)c1,2.72
6,O=C(O)c1ccc(-c2cccc(F)c2)cc1,2.80
7,O=C(O)/C=C/C=C/c1ccc(Oc2ccccc2)cc1,3.46
8,O=C(O)CCCCc1ccc(Oc2ccccc2)cc1,3.07
9,O=C(O)c1ccc(-c2cc(Cl)cc(Cl)c2)cc1,4.22
10,O=C(O)c1ccc(-c2ccc(Cl)c(Cl)c2)cc1,2.18
11,O=C(O)Cc1cccc(Oc2ccccc2)c1,< 2.00
12,O=C(O)c1ccc(-c2ccc(Cl)cc2Cl)cc1,2.46
13,Nc1cccc(-c2ccc(C(=O)O)cc2)c1,< 2.00
14,O=C(O)c1ccc(-c2ccc(C(F)(F)F)cc2)cc1,2.82
15,COc1ccc(-c2ccc(C(=O)O)cc2)cc1,2.06
16,O=C(O)c1ccc(-c2cc(C(F)(F)F)cc(C(F)(F)F)c2)cc1,< 2.00
17,O=C(O)c1ccc(-c2ccc([N+](=O)[O-])c(Cl)c2)cc1,< 2.00
18,O=C(O)c1ccc(-c2cccc(C(F)(F)F)c2)cc1,3.49
19,O=C(O)CCCc1ccc(Oc2ccccc2)cc1,2.72
20,CC(C)(C)c1ccc(-c2ccc(C(=O)O)cc2)cc1,< 2.00
21,O=C(O)c1ccc(-c2cccc([N+](=O)[O-])c2)cc1,2.05
22,O=C(O)CCc1ccc(Oc2ccccc2)cc1,2.64
23,COc1ccccc1-c1ccc(C(=O)O)cc1,2.77
24,O=C(O)c1ccc(-c2ccc(O)cc2)cc1,< 2.00
